Data: ChEMBL document CHEMBL1148739, “Microwave-assisted ring opening of epoxides: a general route to the synthesis of 1-aminopropan-2-ols with anti malaria parasite activities” (J Med Chem, 2007)
pIC50: −log10 of the molar value. The source made the active and inactive calls. The calls are words filed in the database; no cut-off is given here.

What was measured:
[1] = system: Plasmodium falciparum; experiment: Antimalarial activity against Plasmodium falciparum FCR3 after 72 hrs; assay type: functional, organism-based; conditions: FCR3, 72 h
Summary of the method: (§1)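 P. falciparum in continuous culture in 5% O+ erythrocytes, RPMI-1640 with 25 mM HEPES, 0.5% albumax, 2 mM L-glutamine, gentamicin; 37 °C, 5% CO2/5% O2/90% N2; sorbitol-synchronized. Ring stages seeded at 0.05% parasitemia, 1.5% hematocrit; 72 h with threefold serial dilutions from 100 µM. HRPII accumulation after freeze-thaw lysis read as percent of untreated controls; duplicates; IC50 from 72 h HRPII production.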

[2] = system: Plasmodium falciparum; experiment: Antimalarial activity against Plasmodium falciparum 3D7 after 72 hrs; assay type: functional, organism-based; conditions: 3D7, 72 h; summary of the method: as §1
[3] = molecular target: T1, Aquaglyceroporin (Plasmodium falciparum) (UniProt Q8II36); experiment: Inhibition of Plasmodium falciparum AQP expressed in BY4742-deltafpsl cells at 100 uM after 48 hrs; assay type: cell-based
T1 sequence (whole entry): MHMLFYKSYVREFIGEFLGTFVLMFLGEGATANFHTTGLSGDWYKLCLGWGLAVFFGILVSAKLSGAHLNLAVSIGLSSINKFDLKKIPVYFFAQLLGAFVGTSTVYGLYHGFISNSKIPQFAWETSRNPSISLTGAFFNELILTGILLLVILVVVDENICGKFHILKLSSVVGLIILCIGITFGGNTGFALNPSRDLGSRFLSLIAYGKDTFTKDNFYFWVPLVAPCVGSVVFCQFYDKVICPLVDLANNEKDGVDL
Summary of the method: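 BY4742Δfps1 yeast expressing PfAQP grown in 20 mM MES-buffered (pH 5.5) minimal YNB with 3% glucose, 0.1% proline, with or without 50 mM methylamine hydrochloride; compound at 100 µM, untreated cells as controls.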

[4] = system: NALM-6; experiment: Effect on cell viability in human NALM6 cells at 100 uM after 24 hrs; assay type: functional, cell-based
Summary of the method: (§2)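 Cell lines kept at 37 °C in RPMI 1640 with L-glutamine and 10% fetal calf serum under 5% humidified CO2. Cell suspension (25 cells/µL) exposed to 100 µM compound for 24 h (one cell cycle) at 37 °C. Viability by Trypan Blue dye uptake; duplicates.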

[5] = system: MONO-MAC-6; experiment: Effect on cell viability in human MONO-MAC-6 cells at 100 uM after 24 hrs; assay type: functional, cell-based; summary of the method: as §2
[6] = system: Jurkat; experiment: Effect on cell viability in human Jurkat lymphoblastoid cells at 100 uM after 24 hrs; assay type: functional, cell-based; summary of the method: as §2

| SMILES | pIC50 [1] | pIC50 [2] | Activity [3] | Activity [4] | Activity [5] | Activity [6] |
| --- | --- | --- | --- | --- | --- | --- |
| CCN(CC)CC(O)COCc1ccccc1 (stereo not drawn) | 4.55 |  |  |  |  |  |
| CCN(Cc1ccccc1)CC(O)COCc1ccccc1 (stereo not drawn) | 6.15 |  | inactive |  |  |  |
| CN(Cc1ccccc1)CC(O)CN(C)Cc1ccccc1 | 4.36 | 4.36 |  |  |  |  |
| C=CCNCC(O)CCl (stereo not drawn) | 4.62 |  |  |  |  |  |
| CN(Cc1ccccc1)CC(O)CSCc1ccccc1 (stereo not drawn) | 4.79 | 5.03 |  | inactive | inactive | inactive |
| CCN(Cc1ccccc1)CC(O)CN(C)Cc1ccccc1 (stereo not drawn) | 5.11 | 5.43 | inactive | inactive | inactive | inactive |
| OC(CCl)CN1CCNCC1 (stereo not drawn) | 4.41 | 4.18 |  | inactive | inactive | inactive |
| OC(CNCc1ccccc1)COCc1ccccc1 (stereo not drawn) | 4.90 |  | inactive |  |  |  |
| OC(CNCc1cccs1)COCc1ccccc1 (stereo not drawn) | 5.24 | 5.01 | inactive | inactive | inactive | inactive |
| OC(CNCCc1cccs1)COCc1ccccc1 (stereo not drawn) | 5.92 |  |  |  |  |  |
| CN(Cc1ccccc1)CC(O)CNCc1ccccc1 (stereo not drawn) | 4.38 | 4.81 |  |  |  |  |
| OC(CNCc1ccco1)COCc1ccccc1 (stereo not drawn) | 5.47 |  |  |  |  |  |
| CN(Cc1ccccc1)CC(O)COCc1ccccc1 (stereo not drawn) | 5.70 | 4.33 | inactive |  |  |  |
| CN(Cc1ccccc1)CC(O)CCl (stereo not drawn) | 4.51 | 4.81 |  | inactive | inactive | inactive |

Now from value to compound, other results behind:

| pIC50 [1] | pIC50 [2] | Activity [3] | SMILES | Activity [4] | Activity [5] | Activity [6] |
| --- | --- | --- | --- | --- | --- | --- |
| 4.99 | 4.82 |  | OC(CNC1CCCC1)COCc1ccccc1 (stereo not drawn) |  |  |  |
| 5.23 | 5.29 |  | O[C@@H](CNC1CCCC1)COCc1ccccc1 |  |  |  |
| 4.69 |  |  | OC(COCc1ccccc1)CN1CCCC1 (stereo not drawn) |  |  |  |
| 4.51 |  |  | OC(CNc1ccccn1)COCc1ccccc1 (stereo not drawn) |  |  |  |
| 4.90 |  |  | OC(COCc1ccccc1)CN1CCNCC1 (stereo not drawn) |  |  |  |
| 4.82 |  |  | OC(CNC1CCC1)COCc1ccccc1 (stereo not drawn) |  |  |  |
| 4.80 | 4.49 |  | CCN1CCCC1CNCC(O)COCc1ccccc1 (stereo not drawn) |  |  |  |
| 4.90 |  |  | CC(C)(C)NCC(O)COCc1ccccc1 (stereo not drawn) |  |  |  |
| 5.11 |  |  | OC(CNCC1CCCO1)COCc1ccccc1 (stereo not drawn) |  |  |  |
| 5.08 |  | inactive | OC(CNCC1CC1)COCc1ccccc1 (stereo not drawn) |  |  |  |
| 5.34 | 5.41 |  | O[C@H](CNC1CCCC1)COCc1ccccc1 |  |  |  |
